From ChEMBL document CHEMBL5137016, “Turning Nonselective Inhibitors of Type I Protein Arginine Methyltransferases into Potent and Selective Inhibitors of Protein Arginine Methyltransferase 4 through a Deconstruction-Reconstruction and Fragment-Growing Approach” (J Med Chem, 2022) come the findings set out here.

For series [1], the target named is T1, Histone-arginine methyltransferase CARM1 (Homo sapiens, UniProt Q86X55).
T1 sequence (Q86X55 whole entry): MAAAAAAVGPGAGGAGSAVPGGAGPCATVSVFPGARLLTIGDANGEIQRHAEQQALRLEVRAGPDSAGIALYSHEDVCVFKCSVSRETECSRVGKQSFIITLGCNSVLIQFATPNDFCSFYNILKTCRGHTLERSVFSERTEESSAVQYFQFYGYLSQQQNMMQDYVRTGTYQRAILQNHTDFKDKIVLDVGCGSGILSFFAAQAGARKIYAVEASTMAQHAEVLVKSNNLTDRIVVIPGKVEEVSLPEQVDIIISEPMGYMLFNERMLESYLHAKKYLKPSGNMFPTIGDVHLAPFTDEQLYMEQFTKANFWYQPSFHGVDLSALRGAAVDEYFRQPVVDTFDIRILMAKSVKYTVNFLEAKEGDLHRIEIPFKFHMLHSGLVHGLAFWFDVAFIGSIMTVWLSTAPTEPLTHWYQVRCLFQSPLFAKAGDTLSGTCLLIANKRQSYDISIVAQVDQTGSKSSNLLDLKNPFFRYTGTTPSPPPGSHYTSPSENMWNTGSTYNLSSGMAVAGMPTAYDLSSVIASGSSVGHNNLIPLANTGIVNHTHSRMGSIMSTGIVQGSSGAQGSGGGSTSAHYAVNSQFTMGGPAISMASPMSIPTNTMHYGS
In words: Inhibition of PRMT4 (unknown origin).

The target of series [2] is T2, Histone-arginine methyltransferase CARM1 (Homo sapiens) (UniProt Q86X55).
T2 sequence (whole entry): T1 sequence (Q86X55 whole entry)
In words: Binding affinity to full length recombinant PRMT4 (unknown origin) assessed as binding constant (Kon) by surface plasmon resonance analysis. A digest of the protocol: (§1)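 Full-length recombinant PRMT4 was amine-coupled to a CM5 chip at 50 μg/mL in 10 mM acetate pH 4.5, to 4.6 kRU, with an empty reference cell. The running buffer was PBS pH 7.4 with 0.05% Tween-20 and 2% DMSO. Compounds ran as 12 serial dilutions from 640 to 10 nM at 25 °C and 30 μL/min, with 90 s association and 90 s dissociation. Data were solvent-corrected and double-referenced, and KD was taken as koff/kon.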

Series [3] is described as follows: Apparent permeability of the compound in phosphate buffer at pH 7.4 measured after 24 hrs by PAMPA assay. Type of series: ADME. Conditions: pH 7.4, 24 h. In general terms: PAMPA measures passive passage across an artificial lipid membrane.
The test system of another series is HEK-293T. In words: Cytotoxicity against human HEK293T cells assessed as cell viability at 10 to 100 uM incubated for 24 to 72 hrs by MTT assay. Particulars: dose lower 10 µM, time lower 24 hrs, dose upper 100 µM, time upper 72 hrs. The series is classed as toxicity, cell-based. A digest of the protocol: (§2)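 HEK293T cells grown in DMEM with 10% FBS, penicillin/streptomycin and 2 mM glutamine at 37 °C, 5% CO2; seeded at 5 × 10^4 cells/mL, exposed 24 or 72 h to 10, 50 or 100 μM in 0.2% DMSO; MTT formazan dissolved in DMSO, read at 550 nm minus 620 nm; quadruplicate; percent of 0.2% DMSO control.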

Series [4] in a line: Cytotoxicity against human HEK293T cells assessed as cell viability at 10 to 100 uM measured after 72 hrs by MTT assay. The series is classed as toxicity, cell-based, HEK-293T. Particulars: dose 10-100 µM, read-out: Activity. A digest of the protocol:
as §2

For series [5], the target named is T2, Histone-arginine methyltransferase CARM1 (Homo sapiens). Description: Binding affinity to full length recombinant PRMT4 (unknown origin) assessed as binding constant (Koff) by surface plasmon resonance analysis. The essentials:
as §1
For orientation: Surface plasmon resonance follows binding to a sensor surface in real time, without labels.

The target is the same in series [6]. In words: Binding affinity to full length recombinant PRMT4 (unknown origin) assessed as in vitro residence time by surface plasmon resonance analysis. A digest of the protocol: as §1
Series [7] has as its system MCF7. Description: Antiproliferative activity against human MCF7 cells assessed as reduction in cell viability at 50 uM incubated up to 8 days by cell titer-glo assay. Type of series: functional, cell-based. Particulars: time <= 8.0 day. The essentials:
(§3)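 MCF7 seeded at 1000 cells/well in 96-well plates; proliferation read at days 0, 2, 4, 6 and 8 with medium changed at day 4; viability measured by CellTiter-Glo luminescence.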
(In general: ATP-based viability assays read luminescence as a measure of living cells.)

Series [8] deals with MCF7. Description: Antiproliferative activity against human MCF7 cells assessed as reduction in cell viability at 10 uM incubated up to 8 days by cell titer-glo assay. The series is classed as functional, cell-based. Conditions: time <= 8.0 day. The essentials:
as §3

Series [9] can be described thus: Toxicity in human HEK293T cells assessed as cell death at >10 uM measured after 24 hrs. Particulars: hek-293t.
A further series is filed under the species Homo sapiens. In words: Selectivity index, ratio of IC50 for inhibition of human full length recombinant GST-tagged PRMT6 (2 to 375 residues) using GST-GAR as substrate to IC50 for inhibition of human full length recombinant GST-tagged PRMT4 (2 to 608 residues) using histone H3 as substrate. A digest of the protocol:
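Radioisotope filter-binding assay: PRMT6 used 5 μM GST-GAR and PRMT4 used 5 μM histone H3, in pH 8.5 Tris buffer with 1% DMSO. Compound was preincubated 20 min at room temperature, then 1 μM 3H-SAM was added for 60 min at 30 °C, with scintillation read-out. […] Index = IC50(PRMT6)/IC50(PRMT4), rounded to integer.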

Calls of active or inactive are those of the source. The rule behind the calls is not given here.

A word on the IC50: it is the concentration that inhibits the measured activity by half. Lower therefore signals greater potency.

In series [1], `COc1ccc(CCNC(=O)[C@@H](N)CC[C@H](CNCc2ccccc2)C[C@H]2O[C@@H](n3cnc4c(N)ncnc43)[C@H](O)[C@@H]2O)cc1` displayed a half-maximal inhibitory concentration (IC50) of 1900 nM.

On to `COC(=O)c1cc(O)c2cc(NC(=O)NCCCCNC(=N)NCC[C@H]3O[C@@H](n4cnc5c(N)ncnc54)[C@H](O)[C@@H]3O)ccc2c1`, for which the K in [2] is 2.7 10^6/Ms. Moreover, the permeability result in series [3] was “Impermeable”. Besides, in the series on HEK-293T, the Activity entry is “Non-Toxic”. Moreover, in [4], the viability at 72 h, up to 100 µM came out at 80%.

Regarding `C[S+](CCC(N)C(=O)O)C[C@H]1O[C@@H](n2cnc3c(N)ncnc32)[C@H](O)[C@@H]1O` (single isomer, unassigned), the K in series [2] is 2.9 10^5/Ms; in series [5] it was 0.003 s⁻¹. Besides, in series [6], the TIME is 0.0926 h.

Regarding `COC(=O)c1cc(O)c2cc(NC(=O)NCCCCNC(=N)NC/C=C/[C@H]3O[C@@H](n4cnc5c(N)ncnc54)[C@H](O)[C@@H]3O)ccc2c1`, in [3], the permeability result is “Impermeable”. The Activity result in the series with HEK-293T is given as “Non-Toxic”. The viability at 72 h, up to 100 µM in series [4] is 80%. The result with MCF7 [7] was Active.

Regarding `COC(=O)c1cc(O)c2cc(NC(=O)NCCCCNC(=N)NCCC[C@H]3O[C@@H](n4cnc5c(N)ncnc54)[C@H](O)[C@@H]3O)ccc2c1`, the K in series [2] was 0.25 10^6/Ms. Moreover, the permeability result in series [3] was “Impermeable”. The Activity entry with HEK-293T is given as “Non-Toxic”. The viability at 72 h, up to 100 µM in series [4] turned out to be 80%.

`CNCCN1CCC(c2cc(CN(C)C(=O)c3cccc(Oc4ccccc4)c3)ccn2)CC1`: the outcome with MCF7 [8] was Active. Besides, in [9], the Activity result is “Toxic”.

For `COC(=O)c1cc(O)c2cc(NC(=O)NCCCCCNC(=N)NC[C@H]3O[C@@H](n4cnc5c(N)ncnc54)[C@H](O)[C@@H]3O)ccc2c1`, the Selectivity Index in the series filed under Homo sapiens is greater than 238. Also, the K in [2] is 3.49 10^4/Ms.

For `COC(=O)c1cc(O)c2cc(NC(=O)NCCCCCCCNC(=N)NC[C@H]3O[C@@H](n4cnc5c(N)ncnc54)[C@H](O)[C@@H]3O)ccc2c1`, the K in [2] was 2.58 10^4/Ms.
